Screens deposited in PubChem by The Scripps Research Institute Molecular Screening Center.
Only some compounds are listed: those with a hit (about 4.3% of all), similar ones and a draw of the others.
STAT3 act: IL-6 driven STAT3 reporter potentiators, primary screen, U3A cells, luciferase, luminescence, MLSCN library | IL-6 STAT3-luciferase reporter; 100% = signal with IL-6 EC80 alone | activation (% of control), % at 5.6 µM | hit rate 0.91% among 190,000;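 active = activation above the screen-wide mean of compound activation plus 3 SD, cut at about 130% in these data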;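 also: 0% = background luminescence of wells with medium and substrate only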
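System – human U3A cells carrying STAT3-luciferase construct · Probe or stimulus – Interleukin-6, 33 ng/mL · Schedule – compound 1 h, then IL-6 6 h at 37 °C · Signal – luminescence from STAT3-driven luciferase reporter · Evaluation – percent of IL-6-only median luminescence · Benchmarks – IL-6-only high control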
STAT1 activator: STAT1 signaling activators, primary screen, cell-based, HTS, luciferase reporter | activation (% of control), % at 5.5 µM | AID 932, 2007 | hit rate 2.6% among 200,000 | NIH 3T3 STAT1-luciferase reporter, IFN-gamma, luminescence; 100% = IFN-gamma alone, no compound;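 active = activation above the screen-wide mean activation plus 3 SD, cut at about 130% in these data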;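 also: raw ratio to IFN-gamma control signal so 100% means no change and 0% no light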
STAT3 blocker: IL-6 driven STAT3 reporter inhibitors, primary screen, U3A cells, luciferase, luminescence, MLSCN library; AID 862, 2007; hit rate 0.89% among 190,000; inhibition, % at 5.5 µM; IL-6 STAT3-luciferase reporter; host cell line lacks STAT1;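 active = inhibition above the mean inhibition across all screened compounds plus 3 SD, cut at about 44% in these data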;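 also: 0% = DMSO only wells and 100% = 100 µM nifuroxazide control wells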
STAT1 blocker: STAT1 signaling inhibitors, primary screen, cell-based, HTS, luciferase reporter | NIH 3T3 STAT1-luciferase reporter, IFN-gamma, luminescence | AID 920, 2007 | hit rate 0.35% among 200,000 | inhibition, % at 5.5 µM;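 active = inhibition above a set limit, the mean inhibition across all tested compounds plus 3 SD, cut at about 34% in these data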;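 also: 0% = IFN-gamma with DMSO and 100% = IFN-gamma with 300 µM nifuroxazide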
Starred values were filed as active, the others as inactive; . = no result given.

SMILES	STAT3 act	STAT1 activator	STAT3 blocker	STAT1 blocker
COc1ccc(-c2nnc3n2N=C(C)CS3)cc1OC	101.6	95.3	3.4	5.1
CCOC(=O)CSc1nc2cc(C(=O)NCC3CCCO3)ccc2c(=O)n1Cc1ccco1 (centres undefined)	95.7	97.7	5.8	2.5
Cn1c(Cl)c(C(=O)Nc2ccccc2)c2ccccc21	157.6*	99.4	-71.9	0.7
Cc1csc2nc(CSc3nncn3-c3ccccc3)c(Br)n12	106.3	92.6	-4.2	8.1
CCOc1cc(C=O)cc(Cl)c1OCC(N)=O	103.0	95.2	8.6	4.5
O=C(NC(Nc1nc2ccc([N+](=O)[O-])cc2s1)(C(F)(F)F)C(F)(F)F)c1ccccc1Cl	21.9	56.7	92.3*	47.4*
COc1cccc(OC)c1C(=O)Nc1ccc2c(c1)OCCO2	103.6	100.4	-1.6	-0.4
S=C(NCCc1ccccc1)NC1CC2CCC(C1)N2Cc1ccccc1 (centres undefined)	94.2	96.8	9.1	1.5
c1ccc(NC2=Nc3ccccc3CS2)cc1	103.6	137.7*	1.8	-41.3
CN(c1ccccc1C(=O)Nc1ccc(S(=O)(=O)N2CCCC2)cc1)S(C)(=O)=O	106.2	107.3	-7.2	-8.0
CCn1cc(C(=O)N2CCc3ccccc32)c(=O)c2cc(S(=O)(=O)N3CCCC3)ccc21	133.0*	98.5	-26.2	1.6
O=C(NCCCN1CCCCCC1)c1ccc2c(c1)NC(=O)C(N1CCOCC1)S2 (centres undefined)	100.7	100.9	6.7	-0.9
C[n+]1ccccc1COc1ccc(C(C)(C)C)cc1	97.8	94.5	3.9	5.4
Cc1ccccc1NC(=O)Nc1ccccc1Br	83.3	101.0	24.9	-1.1
O=c1c2c3c(sc2ncn1/N=C/c1cccnc1)CCCC3	107.6	138.6*	-7.2	-43.5
CN=CC1=C(O)c2ccccc2C1=O	102.5	106.9	2.1	-7.6
Cc1ccc2cc3c(N)[nH]nc3nc2c1	96.5	100.6	-0.8	-0.6
CSc1ccc(/C=N/NC(=O)CNc2cccc3ccccc23)cc1	121.2	100.9	-25.1	-1.0
Cc1ccccc1-c1nc(-c2cccnc2)no1	112.1	139.2*	-11.0	-42.9
CC1(C)Cc2c(sc3nc(-c4cccs4)n(N)c(=O)c23)CO1	96.2	138.2*	10.9	-39.1
COc1ccc(-c2cn3cc(Br)cnc3n2)cc1	90.2	134.6*	15.6	-39.7
O=C(CCc1ccc(Oc2cc([N+](=O)[O-])cc([N+](=O)[O-])c2)cc1)N1CCCCCC1	103.3	81.3	-5.7	20.1
Cc1ccc(-c2nc(N/N=C/c3cccnc3)c3ccccc3n2)cc1	41.2	47.8	72.1*	57.1*
O=C(N/N=C/c1c[nH]c2ccccc12)c1ccn(Cc2ccc(Cl)cc2Cl)n1	135.5*	94.8	-33.2	5.8
Cc1ccc(C2(c3ccc(C)cc3)CC2C(=O)Nc2ccc([N+](=O)[O-])cc2O)cc1 (centres undefined)	94.8	98.7	11.3	1.5
SMILES	STAT3 act	STAT1 activator	STAT3 blocker	STAT1 blocker
COc1cc(SC)ccc1C(=O)Nc1ccc(C)cc1	123.4	146.3*	-25.1	-52.5
COc1cc(C(=O)Nc2ccc3c(c2)OCCO3)ccc1OC(F)F	108.8	139.6*	-6.1	-40.5
O=C(CCS(=O)(=O)c1ccccc1)Nc1nc(-c2cccs2)cs1	101.8	93.1	-2.2	7.6
CCNC(=S)N/N=C/c1cc(C)n(-c2ccc(Cl)cc2)c1C	106.1	144.3*	1.0	-49.9
Cc1ccc(NC(=O)COc2ccc(Br)cc2CO)cc1	90.2	109.9	12.7	-15.9
CCOC(=O)/C=C/c1cnn(-c2ccccc2)c1	96.1	137.9*	3.3	-40.2
Brc1ccccc1-n1nnc(-c2nccs2)n1	.	133.4*	.	-34.1
O=S1(=O)C=C(Sc2nc3ccccc3s2)c2ccccc21	134.5*	94.6	-33.1	6.9
Cn1c(Oc2ccc(Cl)cc2)c(C=O)c2ccccc21	141.0*	86.4	-35.0	15.1
O=[N+]([O-])c1cc(-c2ccc(C(=S)N3CCOCC3)o2)ccc1Cl	110.3	94.0	1.3	5.9
CCOC(=O)CC(=O)CSc1ncnc2c1cnn2-c1ccccc1	94.0	143.0*	10.7	-47.3
Cc1ccc(C)c(NC(=S)c2ccc3ccccc3n2)c1	154.5*	129.2*	-58.3	-32.4
O=C(O)c1c2c(nc3ccccc13)/C(=C/c1ccc(O)cc1)CC2	55.8	58.7	58.3*	43.3*
Brc1cccc(CSc2nnc(-c3ccncc3)o2)c1	88.8	85.5	17.8	14.0
COc1ccc2c(c1OC)C(=O)N(c1nccs1)C2	123.7	131.6*	-18.0	-34.6
CCN(CC)Cc1c(NC(=O)c2ccccc2)sc(C)c1C	123.0	134.2*	-23.9	-38.2
COCC(=O)Nc1nnc(-c2ccc(C(C)(C)C)cc2)s1	90.9	135.8*	14.9	-39.0
CCn1cc(Br)c(C(=O)NC(=S)Nc2ccc(C(=O)OC)cc2)n1	101.4	100.0	3.1	0.0
Cc1ccc(-n2nc(C)c3c2OC(N)=C(C#N)C3c2ccco2)cc1 (centres undefined)	139.9*	102.2	-36.4	-2.5
COc1ccc(C2=Nn3c(nnc3-c3ccccc3)SC2)cc1OC	134.1*	98.0	-43.5	2.1
Cc1cccc(NC(=O)c2ccc3ccccc3n2)c1C	141.8*	134.1*	-48.2	-37.9
Cc1nc2sc3c(c2c(=O)n1N)CCC3	101.1	102.2	6.3	-2.7
CCOc1ccc(Br)cc1S(=O)(=O)Nc1cccc(S(=O)(=O)N(C)C)c1	103.0	91.6	-6.0	9.4
Cc1cc(-c2nc3cccnc3s2)ccc1NS(=O)(=O)c1cccs1	.	145.6*	.	-51.8
CC(=O)c1coc2c1cc(O)c1ccccc12	85.0	106.1	15.5	-6.6
SMILES	STAT3 act	STAT1 activator	STAT3 blocker	STAT1 blocker
CN(C)c1nc(OCCOC(=O)COc2ccc(Cl)cc2Cl)nc(N(C)C)n1	106.7	110.1	-3.7	-9.2
Cc1cc(NCCCn2ccnc2)n2ncc(-c3ccc(Cl)cc3)c2n1	152.2*	155.7*	-61.0	-61.9
O=C(CSc1nc2ccccc2o1)Nc1nc(-c2ccccc2)cs1	108.6	147.4*	-3.9	-52.3
Clc1ccccc1-c1nc(-c2ccccc2)n[nH]1	120.1	131.9*	-14.0	-34.9
COC(=O)c1ccc(CC(=O)c2ccc(O)cc2O)o1	94.5	80.3	8.3	21.5
CC(=O)N(C(C)=O)N1C(=O)C2C3c4ccccc4C(c4ccccc43)C2C1=O (centres undefined)	105.2	104.0	5.0	-6.3
Cc1ccsc1/C=N/NC(=O)c1cccs1	95.4	133.8*	4.7	-37.3
Cc1ccc2c(Cl)c(C(=O)Nc3cc(C)on3)sc2c1	100.4	131.9*	1.0	-34.6
O=C(NN=C1CCCCCCCCCCC1)c1cccc(S(=O)(=O)N2CCOCC2)c1	92.2	96.0	12.7	4.5
Clc1ccc(-c2nnc(-c3ccco3)o2)cc1	85.5	143.8*	19.0	-47.9
c1ccc(CSc2ccc(-c3ccco3)nn2)cc1	86.2	144.7*	18.6	-50.0
